PKA-R2B act = activators of PKA-R2B holoenzyme, primary screen, biochemical, fluorescence polarization, Cy5-IP20, human | cAMP-dependent protein kinase catalytic subunit beta (Homo sapiens) + cAMP-dependent … | PKA-R2B holoenzyme dissociation; R2B truncated from residue 108, S112A mutant; 0% DMSO only, 100% 113 µM cGMP | activation, % at 11.4 µM | actives 0.079% (n = 340,000);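 active = activation above a cutoff set at the mean over all compounds plus 3 SD, cut at about 18% in these data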;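 note: higher means more holoenzyme dissociation and a rise in polarization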
Target sequence (P31323 whole entry, looked up, other chains not shown, the tested form may be a part): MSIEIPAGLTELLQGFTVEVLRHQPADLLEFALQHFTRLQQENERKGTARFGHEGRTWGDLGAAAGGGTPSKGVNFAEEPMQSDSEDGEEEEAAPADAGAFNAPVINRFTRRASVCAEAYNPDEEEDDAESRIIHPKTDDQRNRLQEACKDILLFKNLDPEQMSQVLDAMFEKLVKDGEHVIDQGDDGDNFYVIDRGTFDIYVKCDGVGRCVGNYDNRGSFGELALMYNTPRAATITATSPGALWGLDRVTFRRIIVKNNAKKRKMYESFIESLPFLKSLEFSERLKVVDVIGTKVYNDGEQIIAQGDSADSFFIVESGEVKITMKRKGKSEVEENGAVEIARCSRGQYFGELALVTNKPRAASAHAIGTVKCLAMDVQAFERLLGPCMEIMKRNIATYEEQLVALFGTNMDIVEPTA
PKA-R1A act = activators of PKA-R1A holoenzyme, primary screen, biochemical, fluorescence polarization, Cy5-IP20, bovine R1A, mouse PKAc | PKA-R1A dissociation; scaled: DMSO 0%, 113 µM cGMP 100% | actives 0.083% (n = 340,000) | activation, % at 11.4 µM;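 active = percent activation above the mean of all tested compounds plus 3 SD, cut at about 19% in these data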;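 note: higher means more PKAc released from R1A so a rise in polarization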
SR-BI HDL uptake = inhibitors of SR-BI mediated HDL lipid uptake, primary screen, ldlA[mSR-BI] cells, fluorescence, single point. Scavenger receptor class B member 1 (Mus musculus), Q61009. ldlA[mSR-BI] CHO cells, DiI-HDL uptake fluorescence, 3 h. inhibition, % at 12.5 µM. actives 0.96% (n = 320,000). AID 488896, 2010;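 active = mean replicate inhibition of at least 70% and a set share of replicates each scoring 70 or more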
Vif inh = HIV Vif self-association inhibitors, primary screen, imaging, HEK293T, single point. HEK293T cells, Vif self-association by quenched fluorescence, 24 h. inhibition, % at 7.49 µM. actives 0.35% (n = 340,000). AID 602346, 2012; in the data active = inhibition above about 50%, passing the limit was not always enough
SR-BI DiI-HDL act = activators of SR-BI mediated DiI-HDL uptake, primary screen, ldlA[mSR-BI] CHO cells, DiI fluorescence; 3 h; 100 = double the neutral-control signal; activation, % at 12.5 µM; actives 0.096% (n = 320,000); AID 504775, 2011;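 active = mean replicate activation of at least 60% and every replicate at or above 60%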
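System: LDL receptor-deficient CHO ldlA cells overexpressing murine SR-BI | Timing: 3 h uptake period with compound, 37 °C | Medium: HEPES-buffered (25 mM, pH 7.4) F12 plus 0.5% BSA | Dosing: Single-point compound dose | Signal: Bottom-read fluorescence, 550/595 nm | Read-out: Retained DiI signal reflecting DiI-HDL uptake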
A number is an active result; – = inactive; · = not tested or not shown. This is a sample that favours compounds with a hit; in the whole collection about 1.4% have one here.

SMILES	PKA-R2B act	PKA-R1A act	SR-BI HDL uptake	Vif inh	SR-BI DiI-HDL act
COc1ccc(NC(=O)c2cc(CC(C)C)nc3ccccc23)cc1	–	–	76.1	–	–
O=C(Nc1nc2ccc3ccccc3c2s1)c1ccc(N2CCCCC2)c([N+](=O)[O-])c1	–	–	–	–	–
Cc1ccnc(Nc2nc(-c3ccc(O)cc3O)cs2)c1	–	–	83	–	–
C[C@@H]1CNC(=O)c2c(C(=O)NCC(=O)OC(C)(C)C)ncn21	–	–	·	–	·
CCOC(=O)C1CCN(C(=O)CCc2nnc3ccc(N4CCC(C)CC4)nn23)CC1	–	–	–	–	–
O=C(NCCOCCNC(=O)OCc1ccccc1)OCc1ccccc1	–	–	–	–	–
O=c1cc(Cn2ccnc2)c2cc(O)ccc2o1	–	–	78	–	–
Cc1cc(C)c2c(CN3CCN(Cc4ccccc4)CC3)cc(=O)oc2c1	–	–	–	104.0	–
O=C(NNC(=O)C1CCN(S(=O)(=O)c2ccccc2C(F)(F)F)CC1)c1ccccc1O	–	–	100	–	–
O=C(c1ccc(-c2ccccc2)cc1)N1CCN(c2ccc3c(c2)C2CC3CCN2C(=O)OCc2ccccc2)CC1 (centres undefined)	·	·	·	–	·
CCCCc1ccc(-c2csc(/C(C#N)=C\c3ccco3)n2)cc1	–	–	–	51	–
O=c1[nH]nc(-c2ccc(NCCO)c([N+](=O)[O-])c2)c2ccccc12	–	–	–	55.7	–
CC(C)n1c(=O)c2ccccc2n1Cc1cn(Cc2cccnc2)nn1	·	·	·	–	·
O=c1oc(Nc2cccc(Cl)c2)nc2ccccc12	–	–	–	–	–
O=C(Nc1ccc2nc(-c3cccs3)[nH]c2c1)c1cccs1	–	–	–	–	–
COc1ccc(C(=O)N/N=C/c2cc(Br)ccc2O)cc1OC	–	–	120	–	–
COc1ccc(CC(=O)OCC(=O)Nc2cccc(Br)c2)cc1	–	–	–	74	–
COc1ccc(/C=C/C(=O)OCC(=O)Nc2ccc3[nH]c(=O)[nH]c3c2)cc1OC	–	–	–	–	–
COc1ccc(C(=O)C[n+]2cc(Br)cc3ccccc32)cc1[N+](=O)[O-]	–	–	–	–	–
CCN(CC)C(=O)c1sc(NC(=O)c2c(OC)cccc2OC)c(C#N)c1C	–	–	94	–	–
COc1ccc(NC(=O)N(C)C[C@H]2OCc3cnnn3CCCC(=O)N([C@@H](C)CO)C[C@H]2C)cc1	–	–	·	·	·
O=C(C1CC1)N(CCc1ccccc1)Cc1nc2ccccc2c(=O)[nH]1	–	–	–	–	–
O=C(Nc1cccnc1)/C(N=Nc1ccc(Cl)c(C(F)(F)F)c1)=C(\O)c1ccccc1	–	–	77.4	–	–
COCCCN(C(C)=O)c1nc(-c2ccc(OC)cc2)cs1	–	–	78	–	–
COc1ccc(S(=O)(=O)N2CCCCC2)cc1NC(=O)CNc1ccc(F)cc1C	–	–	–	–	–
SMILES	PKA-R2B act	PKA-R1A act	SR-BI HDL uptake	Vif inh	SR-BI DiI-HDL act
C/C(=N\Nc1nc(C)cc(-c2ccccc2)n1)c1ccc(O)cc1	–	–	–	–	–
COc1cc(/C=N/NC(=O)c2cc(C)oc2C)ccc1OCc1ccccc1	–	–	79	–	–
Cc1nc(C)n(CC(=O)N2CCCC(C(=O)c3ccc(C(F)(F)F)cc3)C2)n1 (centres undefined)	–	–	–	96	–
O=C(N/N=C/c1cc2c(cc1Cl)OCO2)c1cccc(Br)c1	–	–	81	–	–
CC(C)(C)C(=O)Nc1nnc(SCC(=O)Nc2nccs2)s1	–	–	–	–	–
Cc1[nH]n(-c2ccccc2)c(=O)c1/C=N/NC(=O)c1ccccc1F	–	–	105.8	–	–
NC(CCc1ccccc1)c1csc(Nc2ccc(C(=O)NCCO)cc2)n1 (centres undefined)	·	·	·	–	·
COc1ccc2c(c1)c(C(=O)N/N=C/c1cccc(O)c1)c(C)n2C	–	–	–	–	–
CN(Cc1ccccc1NCC(=O)Nc1ccccc1C#N)C1CCCCC1	–	–	–	–	–

From PubChem
